Here are results for one compound from ChEMBL document CHEMBL1127442, “Triazolinone biphenylsulfonamide derivatives as orally active angiotensin II antagonists with potent AT1 receptor affinity and enhanced AT2 affinity” (J Med Chem, 1994).

For test [1], the system named is Monkey. In words: Inhibition of AII pressor response by the compound in conscious, normotensive monkey, at 3 (mg/kg) peroral dose. The format is functional, Cercopithecidae. The method in brief: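 Rhesus monkeys were conscious, given furosemide (5 mg/kg iv) the prior evening, and fasted 18 h with water available. They sat chaired with minimal restraint. AII and iv compound went through saphenous or brachial vein catheters, and oral compound by nasogastric tube. Peak % inhibition of the AII pressor response was measured otherwise as in the rat protocol.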

In test [2] the test system is Rattus norvegicus. In words: Inhibition of AII pressor response by the compound in conscious, normotensive rats, at 1 (mg/kg) intravenous dose. The format is functional. The method in brief:
(§1)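 Male Sprague-Dawley rats (300-400 g) were conscious and catheterized for iv dosing and arterial pressure. Compound was given iv or po as the potassium salt in water, with PEG 400 for some oral doses. […] Peak inhibition is the mean of ≥2 rats.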

In test [3] the target is T1, Type-1 angiotensin II receptor (Oryctolagus cuniculus, UniProt P34976).
T1 sequence (P34976 whole entry): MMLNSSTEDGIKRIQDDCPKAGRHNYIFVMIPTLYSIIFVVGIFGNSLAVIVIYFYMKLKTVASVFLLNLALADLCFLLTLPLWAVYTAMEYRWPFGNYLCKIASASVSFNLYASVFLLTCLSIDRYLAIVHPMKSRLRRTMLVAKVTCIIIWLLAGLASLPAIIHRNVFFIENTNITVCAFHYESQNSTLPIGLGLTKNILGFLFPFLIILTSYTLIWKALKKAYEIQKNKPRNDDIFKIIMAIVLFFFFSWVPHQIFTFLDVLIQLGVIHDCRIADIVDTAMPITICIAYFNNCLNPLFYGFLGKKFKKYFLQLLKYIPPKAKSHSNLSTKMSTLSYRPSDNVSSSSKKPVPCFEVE
The test is described as follows: In vitro inhibitory activity against angiotensin II rabbit aorta AT1 receptor using radioligand [125I]-Sar Ile-AII. It counts as tissue-based.

The subject of test [4] is Monkey. The test is described as follows: Time from onset of action until significant (i.e., >=30%) inhibition of pressor response is no longer observed, at 3 (mg/kg) peroral dose. It counts as functional, Cercopithecidae.
In test [5] the test system is Rattus norvegicus. The test is described as follows: Inhibition of AII pressor response by the compound in conscious, normotensive rats, at 1 (mg/kg) peroral dose. The format is functional. The method in brief: as §1
Test [6] deals with Rattus norvegicus. The test is described as follows: Time from onset of action until significant (i.e., >=30%) inhibition of pressor response is no longer observed, at 1 (mg/kg) peroral dose. The format is functional. The method in brief: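 Conscious catheterized male Sprague-Dawley rats received compound iv or po as the water-soluble potassium salt, or in PEG 400 orally. AII (0.1 μg/kg iv) boluses were repeated at intervals while the compound was active.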

Test [7] deals with Rattus norvegicus. The test is described as follows: Time from onset of action until significant (i.e., >=30%) inhibition of pressor response is no longer observed, at 1 (mg/kg) intravenous dose. It counts as functional.
The target in test [8] is T2, Type-2 angiotensin II receptor (Rattus norvegicus, UniProt P35351).
T2 sequence (P35351 whole entry): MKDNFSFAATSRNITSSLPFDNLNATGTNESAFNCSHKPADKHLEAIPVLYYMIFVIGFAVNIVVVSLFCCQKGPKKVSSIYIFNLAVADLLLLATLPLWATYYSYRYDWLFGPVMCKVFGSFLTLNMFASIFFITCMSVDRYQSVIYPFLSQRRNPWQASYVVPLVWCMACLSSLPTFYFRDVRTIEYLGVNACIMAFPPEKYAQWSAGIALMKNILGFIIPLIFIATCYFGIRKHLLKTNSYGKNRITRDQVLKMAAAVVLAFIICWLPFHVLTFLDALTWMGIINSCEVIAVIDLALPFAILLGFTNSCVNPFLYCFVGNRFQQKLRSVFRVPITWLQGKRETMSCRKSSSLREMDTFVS
In words: In vitro inhibitory activity against angiotensin II rat midbrain AT2 receptor using radioligand [125I]-Sar Ile-AII. The method in brief:
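Dithiothreitol ([…]) was added to the assay mixture to abolish residual AT1 binding. Tubes were run in duplicate, and IC50 came from nonlinear regression of displacement curves.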

Each structure is given as a SMILES string.

Regarding `CCCCc1nn(-c2ccccc2C(F)(F)F)c(=O)n1Cc1ccc(-c2ccccc2S(=O)(=O)NC(=O)c2ccco2)cc1`, the Inhibition amounted to 54% in test [1], 85% in test [2] and 70% in test [5]. Moreover, the half-maximal inhibitory concentration (IC50) was found to be 0.00026 µM in test [3] and 0.12 µM in test [8]. In addition, the Duration was 4 h in test [4], 3.7 h in test [6] and above 6 h in test [7].
